Assay results reported in the M2OR odorant receptor database.

Experiments:
Conditions in all cases: stereoisomer not certain
UniProt A2ATE5 = biological target: T1, UniProt A2ATE5
T1 sequence (whole entry): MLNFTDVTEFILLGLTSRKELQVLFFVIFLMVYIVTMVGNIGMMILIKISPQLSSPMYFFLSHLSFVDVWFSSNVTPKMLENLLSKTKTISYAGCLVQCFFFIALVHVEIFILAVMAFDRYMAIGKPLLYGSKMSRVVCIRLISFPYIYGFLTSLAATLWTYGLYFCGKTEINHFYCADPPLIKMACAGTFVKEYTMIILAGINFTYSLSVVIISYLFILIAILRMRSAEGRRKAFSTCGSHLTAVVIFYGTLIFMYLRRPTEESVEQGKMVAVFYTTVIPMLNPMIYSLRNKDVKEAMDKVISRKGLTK
Summary of the method: (§1)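 Whether a receptor–molecule pair is responsive (active) rests on the original authors' judgment that its measured signal was statistically different from baseline. Pairs without that judgment are non-responsive (inactive). Sources used varied assay methods, commonly transient luciferase assays in mammalian cell lines.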

UniProt A2AVB0 = biological target: T2, UniProt A2AVB0
T2 sequence (whole entry): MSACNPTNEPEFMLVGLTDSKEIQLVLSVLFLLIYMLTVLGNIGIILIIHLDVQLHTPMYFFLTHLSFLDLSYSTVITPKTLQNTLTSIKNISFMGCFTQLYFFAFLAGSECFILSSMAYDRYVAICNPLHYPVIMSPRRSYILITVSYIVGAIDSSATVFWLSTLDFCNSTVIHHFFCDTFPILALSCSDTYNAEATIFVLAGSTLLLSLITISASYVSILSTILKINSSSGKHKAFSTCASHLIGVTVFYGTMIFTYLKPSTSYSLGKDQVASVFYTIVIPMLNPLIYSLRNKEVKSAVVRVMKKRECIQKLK
Summary of the method: as §1

UniProt E9PVX1 = biological target: T3, UniProt E9PVX1
T3 sequence (whole entry): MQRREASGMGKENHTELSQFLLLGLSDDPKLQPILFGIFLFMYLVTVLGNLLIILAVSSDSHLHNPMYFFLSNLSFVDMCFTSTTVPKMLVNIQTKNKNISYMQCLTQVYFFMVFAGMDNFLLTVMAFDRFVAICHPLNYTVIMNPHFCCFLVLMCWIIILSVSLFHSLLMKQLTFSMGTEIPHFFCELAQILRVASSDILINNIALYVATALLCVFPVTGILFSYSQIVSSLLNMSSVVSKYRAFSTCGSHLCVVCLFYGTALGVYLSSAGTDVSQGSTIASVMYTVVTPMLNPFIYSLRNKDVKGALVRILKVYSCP
Summary of the method: as §1

UniProt E9PZ66 = biological target: T4, UniProt E9PZ66
T4 sequence (whole entry): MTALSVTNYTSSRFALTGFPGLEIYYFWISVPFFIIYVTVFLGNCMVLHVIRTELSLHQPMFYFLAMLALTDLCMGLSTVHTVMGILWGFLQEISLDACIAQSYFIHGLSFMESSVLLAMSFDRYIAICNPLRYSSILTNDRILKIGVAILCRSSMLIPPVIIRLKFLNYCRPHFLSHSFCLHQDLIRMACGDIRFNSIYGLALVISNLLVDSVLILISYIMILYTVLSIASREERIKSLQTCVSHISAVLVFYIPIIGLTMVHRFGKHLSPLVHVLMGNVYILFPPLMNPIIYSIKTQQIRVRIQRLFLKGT
Summary of the method: as §1

UniProt E9Q4X7 = biological target: T5, UniProt E9Q4X7
T5 sequence (whole entry): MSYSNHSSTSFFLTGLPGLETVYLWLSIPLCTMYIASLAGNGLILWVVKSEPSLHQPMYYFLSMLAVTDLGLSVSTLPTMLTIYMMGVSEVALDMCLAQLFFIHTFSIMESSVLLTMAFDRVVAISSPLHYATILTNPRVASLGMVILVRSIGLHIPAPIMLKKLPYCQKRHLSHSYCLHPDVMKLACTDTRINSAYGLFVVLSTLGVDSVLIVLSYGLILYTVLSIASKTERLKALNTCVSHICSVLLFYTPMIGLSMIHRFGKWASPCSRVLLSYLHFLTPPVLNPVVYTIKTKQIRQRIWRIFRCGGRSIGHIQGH
Summary of the method: as §1

UniProt E9Q546 = biological target: T6, UniProt E9Q546
T6 sequence (whole entry): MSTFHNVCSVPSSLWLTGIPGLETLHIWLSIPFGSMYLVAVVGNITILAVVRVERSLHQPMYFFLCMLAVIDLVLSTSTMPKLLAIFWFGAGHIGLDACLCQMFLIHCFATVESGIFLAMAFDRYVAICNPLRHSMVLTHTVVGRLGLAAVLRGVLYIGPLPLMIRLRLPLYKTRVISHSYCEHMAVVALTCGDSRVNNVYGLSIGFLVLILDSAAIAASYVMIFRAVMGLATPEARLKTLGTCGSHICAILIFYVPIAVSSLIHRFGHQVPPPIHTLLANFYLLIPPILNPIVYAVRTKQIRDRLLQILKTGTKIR
Summary of the method: as §1

UniProt E9Q6Z7 = biological target: T7, UniProt E9Q6Z7
T7 sequence (whole entry): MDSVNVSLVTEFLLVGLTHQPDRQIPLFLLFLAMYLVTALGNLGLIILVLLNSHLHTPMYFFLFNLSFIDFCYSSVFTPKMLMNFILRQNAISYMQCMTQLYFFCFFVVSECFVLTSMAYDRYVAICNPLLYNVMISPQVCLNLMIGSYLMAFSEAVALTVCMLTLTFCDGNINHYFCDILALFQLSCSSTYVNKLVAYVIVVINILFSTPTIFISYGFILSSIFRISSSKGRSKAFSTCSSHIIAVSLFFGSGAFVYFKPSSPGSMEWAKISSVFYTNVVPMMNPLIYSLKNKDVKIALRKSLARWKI
Summary of the method: as §1

UniProt E1BM68 = biological target: T8, UniProt E1BM68
T8 sequence (whole entry): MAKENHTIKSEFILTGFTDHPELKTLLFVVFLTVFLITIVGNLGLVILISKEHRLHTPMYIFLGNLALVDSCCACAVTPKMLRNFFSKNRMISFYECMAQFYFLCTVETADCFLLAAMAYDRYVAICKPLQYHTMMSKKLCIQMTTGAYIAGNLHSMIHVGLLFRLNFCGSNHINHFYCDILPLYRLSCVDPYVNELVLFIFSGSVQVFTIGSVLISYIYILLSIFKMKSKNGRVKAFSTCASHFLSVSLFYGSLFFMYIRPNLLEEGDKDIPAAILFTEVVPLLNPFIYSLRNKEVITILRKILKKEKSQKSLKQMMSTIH
Summary of the method: as §1

UniProt E9QAT7 = biological target: T9, UniProt E9QAT7
T9 sequence (whole entry): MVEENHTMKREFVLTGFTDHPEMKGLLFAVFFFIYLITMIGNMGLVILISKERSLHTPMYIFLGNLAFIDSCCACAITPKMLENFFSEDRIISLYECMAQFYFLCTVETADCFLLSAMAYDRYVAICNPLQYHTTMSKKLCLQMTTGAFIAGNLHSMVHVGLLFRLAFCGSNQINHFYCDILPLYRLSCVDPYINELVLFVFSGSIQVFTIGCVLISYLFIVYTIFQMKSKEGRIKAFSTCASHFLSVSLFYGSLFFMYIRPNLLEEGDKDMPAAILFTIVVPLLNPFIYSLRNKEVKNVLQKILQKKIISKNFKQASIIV
Summary of the method: as §1

UniProt A2AVB5 = biological target: T10, UniProt A2AVB5
T10 sequence (whole entry): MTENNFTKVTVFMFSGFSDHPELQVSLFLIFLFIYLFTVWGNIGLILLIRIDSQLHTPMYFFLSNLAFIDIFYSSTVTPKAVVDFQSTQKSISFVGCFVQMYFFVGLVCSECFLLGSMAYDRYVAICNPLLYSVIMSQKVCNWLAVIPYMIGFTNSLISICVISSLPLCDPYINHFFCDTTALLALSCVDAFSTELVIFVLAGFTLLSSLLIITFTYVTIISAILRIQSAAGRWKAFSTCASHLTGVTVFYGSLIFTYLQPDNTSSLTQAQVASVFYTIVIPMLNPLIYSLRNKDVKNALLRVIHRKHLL
Summary of the method: as §1

UniProt B2RVX8 = biological target: T11, UniProt B2RVX8
T11 sequence (whole entry): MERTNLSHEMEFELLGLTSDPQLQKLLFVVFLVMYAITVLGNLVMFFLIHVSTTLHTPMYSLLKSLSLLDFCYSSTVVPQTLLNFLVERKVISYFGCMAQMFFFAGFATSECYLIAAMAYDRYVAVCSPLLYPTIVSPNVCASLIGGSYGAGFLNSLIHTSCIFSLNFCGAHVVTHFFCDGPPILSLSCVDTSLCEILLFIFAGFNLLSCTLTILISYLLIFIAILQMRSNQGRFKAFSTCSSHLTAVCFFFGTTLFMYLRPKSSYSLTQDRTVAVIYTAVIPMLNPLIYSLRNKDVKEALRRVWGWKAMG
Summary of the method: as §1

UniProt E9PX47 = biological target: T12, UniProt E9PX47
T12 sequence (whole entry): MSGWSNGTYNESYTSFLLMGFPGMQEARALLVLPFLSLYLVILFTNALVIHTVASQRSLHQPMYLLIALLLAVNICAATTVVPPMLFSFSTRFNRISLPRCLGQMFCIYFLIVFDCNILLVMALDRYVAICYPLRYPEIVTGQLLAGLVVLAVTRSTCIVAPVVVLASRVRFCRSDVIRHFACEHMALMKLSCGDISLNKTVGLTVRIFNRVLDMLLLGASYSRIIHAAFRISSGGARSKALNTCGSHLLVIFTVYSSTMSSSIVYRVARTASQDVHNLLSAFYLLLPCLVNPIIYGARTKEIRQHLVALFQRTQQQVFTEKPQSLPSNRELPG
Summary of the method: as §1

UniProt E9PXN3 = biological target: T13, UniProt E9PXN3
T13 sequence (whole entry): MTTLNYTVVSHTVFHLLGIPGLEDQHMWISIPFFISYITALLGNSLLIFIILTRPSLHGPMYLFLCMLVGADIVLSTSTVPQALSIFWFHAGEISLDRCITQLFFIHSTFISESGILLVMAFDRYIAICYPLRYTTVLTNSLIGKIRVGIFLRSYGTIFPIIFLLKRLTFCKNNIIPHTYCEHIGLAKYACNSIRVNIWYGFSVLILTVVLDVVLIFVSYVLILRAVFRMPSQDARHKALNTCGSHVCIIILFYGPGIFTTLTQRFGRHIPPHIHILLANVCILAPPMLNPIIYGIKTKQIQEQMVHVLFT
Summary of the method: as §1

UniProt K7N609 = biological target: T14, UniProt K7N609
T14 sequence (whole entry): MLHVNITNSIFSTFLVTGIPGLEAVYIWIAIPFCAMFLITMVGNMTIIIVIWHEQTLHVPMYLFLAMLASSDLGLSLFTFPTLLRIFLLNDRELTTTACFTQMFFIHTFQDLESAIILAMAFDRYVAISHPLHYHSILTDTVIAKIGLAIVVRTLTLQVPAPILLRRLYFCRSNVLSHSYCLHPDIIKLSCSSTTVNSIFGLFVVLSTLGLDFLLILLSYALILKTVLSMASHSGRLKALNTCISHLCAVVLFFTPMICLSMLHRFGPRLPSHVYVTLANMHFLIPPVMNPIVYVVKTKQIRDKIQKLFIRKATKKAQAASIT
Summary of the method: as §1

Measured: odorant receptor agonist call;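 note: active if original authors judged signal statistically different from baseline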

C=CC(=C)CCC=C(C)CCC=C(C)C
inactive: UniProt A2ATE5 | UniProt A2AVB0 | UniProt E9PVX1 | UniProt E9PZ66 | UniProt E9Q4X7 | UniProt E9Q546 | UniProt E9Q6Z7

Cc1cnc(C)cn1
active: UniProt E1BM68
inactive: UniProt E9QAT7

CSSSC
inactive: UniProt A2ATE5 | UniProt A2AVB0 | UniProt E9PVX1 | UniProt E9PZ66 | UniProt E9Q4X7 | UniProt E9Q546 | UniProt E9Q6Z7

CCCC(C)=O
inactive: UniProt A2AVB5 | UniProt B2RVX8 | UniProt E9PX47 | UniProt E9PXN3 | UniProt E9Q546 | UniProt K7N609

CCc1nccnc1C(C)=O
active: UniProt E1BM68
inactive: UniProt E9QAT7

CCCCCCCOC(=O)C(C)C
inactive: UniProt A2ATE5 | UniProt A2AVB0 | UniProt E9PVX1 | UniProt E9PZ66 | UniProt E9Q4X7 | UniProt E9Q546 | UniProt E9Q6Z7
